Published values from different studies.
Lines come from different studies, so protocols differ.
Matrix: plasma

| SMILES | species | route | dose | setting | quantity | value |
| --- | --- | --- | --- | --- | --- | --- |
| COc1ccc(N(Cc2csc(-c3ccccc3)n2)C(=O)CCCCCC(=O)NO)cc1 | female Sprague-Dawley rat | oral | 30 mg/kg |  | MRT | 3.18 h |
| COc1ccc(-c2coc3cc(O)cc(O)c3c2=O)cc1 | rat | intravenous | 2 mg/kg |  | MRT | 0.27 h |
| Cn1c(=O)c2[nH]cnc2n(C)c1=O | male Sprague-Dawley rat | intravenous | 11.25 mg/kg |  | MRT(0-t) | 3.3 h |
| CCOc1c([C@H](C)n2nc(C)c3c(N)ncnc32)cc(Cl)c(F)c1[C@@H]1CNC(=O)C1 | male Sprague-Dawley rat | oral | 2 mg/kg | single dose | MRT(0-inf) | 8.49 h |
| C[C@H]1Oc2cc(cnc2N)-c2c(nn(C)c2C#N)CN(C)C(=O)c2ccc(F)cc21 | male Sprague-Dawley rat | oral | 5 mg/kg | single dose | MRT(0-t) | 6.6 h |
| O=C1CCC(N2Cc3cc(C4CCN(Cc5ccccc5)CC4)ccc3C2=O)C(=O)N1 (stereo not drawn) | male Sprague-Dawley rat | intravenous | 1 mg/kg |  | MRT(0-inf) | 4.13 h |
| CONC(=O)c1cccc2c1cc(C)n2-c1nc2c(c(NCc3ccccc3)n1)CCCN2 | male Sprague-Dawley rat | oral | 10 mg/kg | single dose | MRT | 1.55 h |
| C=CC(=O)N1CCC([C@@H]2CCNc3c(C(N)=O)c(-c4ccc(Oc5ccccc5)cc4)nn32)CC1 | Sprague-Dawley rat | oral | 16 mg/kg |  | MRT(0-t) | 3.81 h |
| C[C@H]1[C@@H](O)O[C@@H]2O[C@@]3(C)CC[C@H]4[C@H](C)CC[C@@H]1[C@@]24OO3 | male Sprague-Dawley rat | oral | 10 mg/kg |  | MRT(0-inf) | 2.97 h |
| CC(=O)c1c(C)c2cnc(Nc3ccc(N4CCNCC4)cn3)nc2n(C2CCCC2)c1=O | male Sprague-Dawley rat | intravenous | 5 mg/kg |  | MRT | 2.5 h |
| C[C@@]12C[C@@]3(O)O[C@@H](O1)[C@]1(COC(=O)c4ccccc4)[C@H]3C[C@@]12O[C@@H]1O[C@H](CO)[C@@H](O)[C@H](O)[C@H]1O | male Sprague-Dawley rat | oral | 80 mg/kg |  | MRT(0-t) | 5.13 h |
| CC[C@@H]([C@H](C)O)n1ncn(-c2ccc(N3CCN(c4ccc(OC[C@@H]5CO[C@@](Cn6cncn6)(c6ccc(F)cc6F)C5)cc4)CC3)cc2)c1=O | Sprague-Dawley rat | oral | 40 mg/kg |  | MRT(0-t) | 10.3 h |
| Nc1ccn([C@@H]2O[C@H](CO)[C@@H](O)C2(F)F)c(=O)n1 | male Sprague-Dawley rat | intravenous | 5 mg/kg |  | MRT(0-inf) | 0.13 h |
| COc1cc(-c2cc(C(C)=O)n3ccccc23)c(OC)cc1Cn1ccnc1 | male Sprague-Dawley rat | intravenous | 5 mg/kg |  | MRT(0-t) | 1.14 h |
| COc1nc(-c2cccc(-c3ccccc3)c2C)ccc1CNCCNC(=O)CCCCCCCCCCC(=O)N1CCN(CCNC(=O)c2cc3c(=O)n4cccc(C)c4nc3n(CCc3cccs3)c2=N)CC1 | male Sprague-Dawley rat | intravenous | 2 mg/kg |  | MRT(0-inf) | 5.1 h |
